Laboratory results reported in ChEMBL document CHEMBL4699424, “New chemical agents based on adamantane-monoterpene conjugates against orthopoxvirus infections” (RSC Med Chem, 2020).

Legend:
Vaccinia virus [1] = assay: Antiviral activity against Vaccinia virus; type: functional, organism-based; settings: Orthopoxvirus vaccinia
[2] = Selectivity index, ratio of CC50 for African green monkey Vero cells to IC50 for Vaccinia virus Copenhagen infected in African green monkey Vero cells assessed as reduction in cell survival incubated for 4 days by neutral dye based colorimetric analysis; type: toxicity; settings: read-out: Ratio CC50/IC50
Vaccinia virus [3] = assay: Antiviral activity against Vaccinia virus Copenhagen infected in African green monkey Vero cells assessed as reduction in cell survival incubated for 4 days by neutral red dye based colorimetric analysis; type: functional, organism-based; settings: Orthopoxvirus vaccinia, 96 h
[4] = Cytotoxicity against African green monkey Vero cells assessed as […]; type: cell-based; settings: chlorocebus sabaeus
Outline: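 Uninfected Vero monolayers in DMEM with 2% serum, given 8 three-fold compound dilutions starting at 1, 10 or 100 μg ml–1. Cell viability read by neutral red uptake: dye 1.5 h, washes, lysis, OD. CC50, the concentration causing 50% cell death, calculated from OD values.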

[5] = Selectivity index, ratio of CC50 for African green monkey Vero cells to IC50 for Ectromelia virus K-1 infected in African green monkey Vero cells assessed as reduction in cell survival incubated for 4 days by neutral dye based colorimetric analysis; type: toxicity; settings: read-out: Ratio CC50/IC50
[6] = Selectivity index, ratio of CC50 for African green monkey Vero cells to IC50 for Cowpox virus Grishak infected in African green monkey Vero cells assessed as reduction in cell survival incubated for 4 days by neutral dye based colorimetric analysis; type: toxicity; settings: read-out: Ratio CC50/IC50
Ectromelia virus = assay: Antiviral activity against Ectromelia virus K-1 infected in African green monkey Vero cells assessed as reduction in cell survival incubated for 4 days by neutral red dye based colorimetric analysis; type: functional; settings: K-1, Vero, 96 h
Cowpox virus = assay: Antiviral activity against Cowpox virus Grishak infected in African green monkey Vero cells assessed as reduction in cell survival incubated for 4 days by neutral red dye based colorimetric analysis; type: functional, organism-based; settings: 96 h
Vaccinia virus [7] = assay: Antiviral activity against Vaccinia virus assessed as reduction in viral reproduction at 2 ug/ml after 3 hrs relative to control; type: functional, Orthopoxvirus vaccinia; set-up: scale not given: the % may be the effect or the level left; settings: dose 2 µg/ml
Vaccinia virus [8] = assay: Antiviral activity against Vaccinia virus assessed as reduction in viral reproduction at 2 ug/ml relative to control; type: functional, Orthopoxvirus vaccinia; set-up: scale not given: the % may be the effect or the level left; settings: dose 2 µg/ml

Compound: CC1(C)[C@H]2CC[C@]1(C)[C@H](OC(=O)CCN1CCOCC1)C2
- IC50 (Vaccinia virus [1]): 3.5 µM

Compound: CC1CCN(CC(=O)N[C@@H]2C[C@H]3CC[C@]2(C)C3(C)C)CC1
- IC50 (Vaccinia virus [1]): 2.5 µM

Compound: C=C(C)[C@@H]1CC=C(CNC(=O)C23CC4CC(CC(C4)C2)C3)CC1
- selectivity ratio at 96 h [2]: 26
- IC50 (Vaccinia virus [3]): 12.3 µM
- CC50 [4]: 319 µM

Compound: CC1(C)[C@H]2CC[C@](C)(C2)[C@H]1NC(=O)C12CC3CC(CC(C3)C1)C2
- selectivity ratio at 96 h [2]: 22
- IC50 (Vaccinia virus [3]): 14.4 µM
- CC50 [4]: 317 µM

Compound: CC1=CC[C@H](CCNC(=O)C2C3CC4CC(C3)CC2C4)C1(C)C (some centres undefined)
- selectivity ratio at 96 h [2]: 122
- IC50 (Vaccinia virus [3]): 2.6 µM
- CC50 [4]: 317 µM

Compound: CC1(C)[C@H]2CC=C(CNC(=O)C3C4CC5CC(C4)CC3C5)[C@@H]1C2 (some centres undefined)
- selectivity ratio at 96 h [5]: 97
- selectivity ratio at 96 h [6]: 82
- selectivity ratio at 96 h [2]: 267
- IC50 (Vaccinia virus [3]): 4.6 µM
- IC50 (Ectromelia virus): 12.6 µM
- IC50 (Cowpox virus): 15 µM
- CC50 [4]: 1230 µM

Compound: CC(C)=CCCC(C)CC(=O)NC1C2CC3CC(C2)CC1C3 (centres undefined)
- selectivity ratio at 96 h [2]: 22
- IC50 (Vaccinia virus [3]): 14.8 µM
- CC50 [4]: 330 µM

Compound: O=C1Nc2ccccc2/C1=N\NC(=S)NC1C2CC3CC(C2)CC1C3 (centres undefined)
- Activity (Vaccinia virus [7]): 42%

Compound: CC(C)=CCC[C@H](C)CCNC(=O)C12CC3CC(CC(C3)C1)C2
- selectivity ratio at 96 h [2]: 5
- IC50 (Vaccinia virus [3]): 3.6 µM
- CC50 [4]: 18.1 µM

Compound: CC1=CC[C@H](CCNC(=O)C23CC4CC(CC(C4)C2)C3)C1(C)C
- selectivity ratio at 96 h [2]: 126
- IC50 (Vaccinia virus [3]): 2.5 µM
- CC50 [4]: 317 µM

Compound: CC(C)=CCC/C(C)=C/CNC(=O)C12CC3CC(CC(C3)C1)C2
- selectivity ratio at 96 h [2]: 3
- IC50 (Vaccinia virus [3]): 5.9 µM
- CC50 [4]: 18.9 µM

Compound: CC(C)=CCCC(C)CC(=O)NC12CC3CC(CC(C3)C1)C2 (centres undefined)
- selectivity ratio at 96 h [2]: 12
- IC50 (Vaccinia virus [3]): 3.1 µM
- CC50 [4]: 37 µM

Compound: CC(C)=CCC/C(C)=C\CNC(=O)C12CC3CC(CC(C3)C1)C2
- CC50 [4]: 12.9 µM

Compound: CC1(C)[C@H]2CC=C(CCNC(=O)C3C4CC5CC(C4)CC3C5)[C@@H]1C2 (some centres undefined)
- selectivity ratio at 96 h [5]: 39
- selectivity ratio at 96 h [6]: 30
- selectivity ratio at 96 h [2]: 85
- IC50 (Vaccinia virus [3]): 4.4 µM
- IC50 (Ectromelia virus): 9.5 µM
- IC50 (Cowpox virus): 12.5 µM
- CC50 [4]: 372 µM

Compound: CC1(C)[C@H]2CC=C(CCNC(=O)C34CC5CC(CC(C5)C3)C4)[C@@H]1C2
- selectivity ratio at 96 h [5]: 469
- selectivity ratio at 96 h [6]: 183
- selectivity ratio at 96 h [2]: 417
- IC50 (Vaccinia virus [3]): 1.8 µM
- IC50 (Ectromelia virus): 1.6 µM
- IC50 (Cowpox virus): 4.1 µM
- CC50 [4]: 750 µM

Compound: CC1(C)[C@@H]2CC[C@@]1(CS(=O)(=O)NC1C3CC4CC(C3)CC1C4)C(=O)C2 (some centres undefined)
- selectivity ratio at 96 h [2]: 160
- IC50 (Vaccinia virus [3]): 0.6 µM
- CC50 [4]: 95.8 µM

Compound: CC1(C)[C@@H]2CC[C@@]1(C)[C@H](NC(=O)C13CC4CC(CC(C4)C1)C3)C2
- selectivity ratio at 96 h [2]: 30
- IC50 (Vaccinia virus [3]): 10.6 µM
- CC50 [4]: 317 µM

Compound: CC(C)CCCC(C)CCNC(=O)C1C2CC3CC(C2)CC1C3 (centres undefined)
- selectivity ratio at 96 h [2]: 5
- IC50 (Vaccinia virus [3]): 2.8 µM
- CC50 [4]: 13.7 µM

Compound: CC1(C)[C@H]2CC=C(C(=O)NC3C4CC5CC(C4)CC3C5)[C@@H]1C2 (some centres undefined)
- selectivity ratio at 96 h [5]: 477
- selectivity ratio at 96 h [6]: 113
- selectivity ratio at 96 h [2]: 325
- IC50 (Vaccinia virus [3]): 2.5 µM
- IC50 (Ectromelia virus): 1.7 µM
- IC50 (Cowpox virus): 7.2 µM
- CC50 [4]: 812 µM

Compound: O=C(NC12CC3CC(CC(C3)C1)C2)C(c1ccccc1)c1ccccc1
- Activity (Vaccinia virus [8]): 72%

Compound: CC1(C)[C@H]2CC=C(CNC(=O)C34CC5CC(CC(C5)C3)C4)[C@@H]1C2
- selectivity ratio at 96 h [5]: 707
- selectivity ratio at 96 h [6]: 406
- selectivity ratio at 96 h [2]: 1120
- IC50 (Vaccinia virus [3]): 1.7 µM
- IC50 (Ectromelia virus): 2.7 µM
- IC50 (Cowpox virus): 4.7 µM
- CC50 [4]: 1910 µM

Compound: CC1(C)[C@H]2CC=C(C(=O)NC34CC5CC(CC(C5)C3)C4)[C@@H]1C2
- selectivity ratio at 96 h [2]: 11
- IC50 (Vaccinia virus [3]): 0.7 µM
- CC50 [4]: 7.9 µM

Compound: CC(C)CCCC(C)CCNC(=O)C12CC3CC(CC(C3)C1)C2 (centres undefined)
- CC50 [4]: 17.3 µM

Compound: CC1(C)[C@@H]2CC[C@@]1(CS(=O)(=O)NC13CC4CC(CC(C4)C1)C3)C(=O)C2
- selectivity ratio at 96 h [2]: 71
- IC50 (Vaccinia virus [3]): 2.3 µM
- CC50 [4]: 164 µM

Compound: O=C(NN1C(=O)C2C3C=CC(C4CC34)C2C1=O)c1ccc(C(F)(F)F)cc1 (centres undefined)
- selectivity ratio at 96 h [2]: 128000
- IC50 (Vaccinia virus [3]): 0.01 µM
- CC50 [4]: 1280 µM

Compound: Nc1ccn(C[C@@H](CO)OCP(=O)(O)O)c(=O)n1 [CIDOFOVIR]
- selectivity ratio at 96 h [2]: 12
